The text below walks through data of PubChem BioAssay.

In general, viability refers to a read-out of living cells in per cent, often relative to untreated cells. Usually inhibition stands for the relative decrease from the control value, in per cent.

Assay [1] in a line: Her2 expression decrease, cell viability multiplex – SKBR3 breast tumor cells, AlphaScreen, ATP viability, primary screen (AID 461;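 active means Her2 level under about 52% in both replicate screens, with viability over 70% of control, limit read from the data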;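 on Her2 level: lower value means less Her2 protein in the cells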;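 on viability: percent of carrier control wells set as 100% viability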). Conditions: SKBR3 Her2 protein level, 18-24 h, measured here: SKBR3 viability, ATP luminescence, at 10 µM.
The target in assay [2] is Receptor tyrosine-protein kinase erbB-2 (Homo sapiens) (UniProt P04626). The description is as above. The note with it: 18-24 h, at 10 µM, stronger effect = lower value.
Assay [3] in a line: reduced viability of SK-BR-3 breast cancer cells – cell-based, 24 h, human, pilot screen (AID 572).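 Further: compound exposure lasted between 18 and 24 h rather than exactly 24 h; 100% = carrier-treated control wells.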 Conditions: SK-BR-3 viability, CellTiter-Glo luminescence, at 10 µM, stronger effect = lower value.
Assay [4] can be described thus: HUVEC growth inhibition – cell-based, human, primary screen (AID 575;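 active means viability at or below 30% in both replicate assays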;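 further: 100% = median of untreated cell wells with 0.1% DMSO on each plate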). The note with it: HUVEC proliferation, CellTiter-Glo luminescence, 72 h; at 10 µM; stronger effect = lower value. In a few lines:
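material = primary HUVEC, no more than 12 passages | input = 1250 cells per well | controls = vehicle and MePR control wells | measured by = CTG luminescence | times = 72 h compound incubation | format = collagen-coated 384-well format | read-out = % viability vs DMSO wells | doses = single 10 µM dose, 0.1% DMSO, from 5x medium stock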
For orientation: Cellular ATP, detected with luciferase, serves as a proxy for viable cell number.

The nature of assay [5]: MRP1 drug-resistance reversers in H69AR cells – cell-based, doxorubicin co-treatment, pilot screen (AID 601;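 active means viability loss from added drug above about 55%, and viability with drug at most 40%, in both replicates, limit read from the data, passing the limit was not always enough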). The note with it: CellTiter-Glo, 72 h, at 10 µM; for differential viability (reversal): stronger effect = higher value.
Assay [6] is described as follows: yeast transport mutant growth inhibition pilot in 384-well plates, post-Golgi transport modulator project (AID 636; in the data active means inhibition above about 31%). Conditions: absorbance 615 nm, about 18 h, stronger effect = higher value.
Assay [7] can be described thus: growth suppression of yeast trafficking mutant, preliminary HTS, modulators of trafficking downstream of Golgi apparatus project, 1536-format plate, OD 615 nm (AID 637; in the data active means inhibition above about 30%). The note with it: yeast transport mutant growth, absorbance 615 nm, 18 h; stronger effect = higher value.
The mark [8] stands for this setting: H69AR cells + 2 uM doxorubicin, measured here: viability with 2 uM doxorubicin, stronger effect = lower value.
Setting [9] is: H69AR cells, compound alone cytotoxicity.

The source made the active and inactive calls.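 How the source made its calls, unless noted: active means viability at or below 10% of carrier control in both of two separate runs; inconclusive means viability at or below 10% in only one of the two runs; inactive means the rest.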

Chain of Receptor tyrosine-protein kinase erbB-2 (Homo sapiens) (P04626 whole entry, looked up): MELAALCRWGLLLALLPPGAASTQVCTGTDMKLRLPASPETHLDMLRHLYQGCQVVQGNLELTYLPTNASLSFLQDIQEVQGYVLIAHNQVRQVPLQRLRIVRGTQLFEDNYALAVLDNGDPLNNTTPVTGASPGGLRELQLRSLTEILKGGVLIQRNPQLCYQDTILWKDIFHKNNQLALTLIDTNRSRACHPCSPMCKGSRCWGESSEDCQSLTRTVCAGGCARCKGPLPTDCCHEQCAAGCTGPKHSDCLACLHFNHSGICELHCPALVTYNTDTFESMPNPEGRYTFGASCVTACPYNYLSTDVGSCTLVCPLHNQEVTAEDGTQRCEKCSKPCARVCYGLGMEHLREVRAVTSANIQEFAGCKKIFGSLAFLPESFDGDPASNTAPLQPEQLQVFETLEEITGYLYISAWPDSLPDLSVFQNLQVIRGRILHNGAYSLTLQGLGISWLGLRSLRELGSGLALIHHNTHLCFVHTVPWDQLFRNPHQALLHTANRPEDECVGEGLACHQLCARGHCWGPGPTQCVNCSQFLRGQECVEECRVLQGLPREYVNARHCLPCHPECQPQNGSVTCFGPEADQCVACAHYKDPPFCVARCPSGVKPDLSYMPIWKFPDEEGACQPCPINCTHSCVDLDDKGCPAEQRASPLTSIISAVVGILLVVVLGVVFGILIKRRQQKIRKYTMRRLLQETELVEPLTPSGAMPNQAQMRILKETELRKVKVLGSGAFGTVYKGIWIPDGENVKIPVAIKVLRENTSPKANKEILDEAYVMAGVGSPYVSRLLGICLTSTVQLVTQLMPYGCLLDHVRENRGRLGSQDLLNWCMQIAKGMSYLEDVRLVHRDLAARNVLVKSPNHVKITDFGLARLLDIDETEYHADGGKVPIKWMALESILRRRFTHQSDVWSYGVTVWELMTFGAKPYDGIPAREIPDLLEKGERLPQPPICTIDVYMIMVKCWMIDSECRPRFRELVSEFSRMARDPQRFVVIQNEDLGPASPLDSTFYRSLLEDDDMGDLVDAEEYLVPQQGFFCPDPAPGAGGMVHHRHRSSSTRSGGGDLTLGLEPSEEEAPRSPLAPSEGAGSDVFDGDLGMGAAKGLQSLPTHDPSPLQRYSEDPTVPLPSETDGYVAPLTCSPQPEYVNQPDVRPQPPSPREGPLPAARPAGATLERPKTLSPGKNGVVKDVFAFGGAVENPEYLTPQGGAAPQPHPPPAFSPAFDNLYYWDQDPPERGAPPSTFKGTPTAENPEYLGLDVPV

With `Cc1cccc(N2CCN(C(=O)c3ccc(NS(=O)(=O)c4c(C)noc4C)cc3)CC2)c1C`, the viability in assay [1] was 98%; in assay [3] it was 98% (inactive); in assay [4] it was 68.2% (inactive); in assay [5] (setting [8]), 46.2%; in assay [5] (setting [9]), 59.8%. The Her2 level in assay [2] is 106% (inactive). The differential viability (reversal) in assay [5] (H69AR cells + 2 uM doxorubicin) was 13.6% (inactive). Moreover, the inhibition in assay [6] was -3.68% (inactive); in assay [7], 2% (inactive).

In the case of `CCn1cc(C(=O)OCC(=O)OC2CC(C)CCC2C(C)C)c(=O)c2ccc(C)nc21` (centres undefined), the viability in assay [1] was 94.5%; in assay [3], 94.5% (inactive); in assay [4], 35.3% (inactive); in assay [5] (setting [8]) it was 46.3%; in assay [5] (setting [9]), 44.7%. Also, the Her2 level in assay [2] is 67.5% (inactive). For the same compound, the differential viability (reversal) in assay [5] (H69AR cells + 2 uM doxorubicin) is -1.67% (inactive). The inhibition was 78.4% (active) in assay [6] and -1.45% (inactive) in assay [7].

With `O=C(NC1CCc2ccccc21)C1CCN(S(=O)(=O)c2ccc(-n3cnnn3)cc2)CC1` (centres undefined), the viability in assay [1] was 74.5%; in assay [3] it was 74.5% (inactive); in assay [4] it was 96.4% (inactive); in assay [5] (setting [8]), 63.5%; in assay [5] (setting [9]), 55%. Besides, the Her2 level in assay [2] is 85% (inactive). Also, the differential viability (reversal) in assay [5] (H69AR cells + 2 uM doxorubicin) is -8.48% (inactive). Also, the inhibition is -2.63% (inactive) in assay [6] and -0.36% (inactive) in assay [7].

As to `O=C(NCc1ccco1)c1cc2c(s1)CSC2`, the viability in assay [1] was 97.5%; in assay [3], 97.5% (inactive); in assay [4], 82.8% (inactive); in assay [5] (setting [8]) it was 83.6%; in assay [5] (setting [9]) it was 57.3%. Also, in assay [2], the Her2 level is 88% (inactive). Besides, in assay [5] (H69AR cells + 2 uM doxorubicin), the differential viability (reversal) is -26.3% (inactive). For the same compound, the inhibition in assay [6] was -0.92% (inactive); in assay [7], 2.86% (inactive).

Turning to `Cc1ccc2cc(CN(CCN3CCCC3)C(=O)Nc3ccc(F)cc3)c(=O)[nH]c2c1C`, the viability is 94.5% in assay [1]; 94.5% (inactive) in assay [3]; 38.8% (inactive) in assay [4]; 25.6% in assay [5] (setting [8]); 13.5% in assay [5] (setting [9]). The Her2 level in assay [2] was 81% (inactive). The differential viability (reversal) in assay [5] (H69AR cells + 2 uM doxorubicin) is -12.2% (inactive). Besides, the values for the inhibition in assay [6] and in assay [7] were 0.52% (inactive) and -0.79% (inactive), respectively.

Take `COC(=O)c1ccccc1S(=O)(=O)N(Cc1cc2cc3c(cc2[nH]c1=O)OCO3)C1CCCCC1`: the viability was 83% in assay [1]; 83% (inactive) in assay [3]; 82.6% (inactive) in assay [4]; 67.4% in assay [5] (setting [8]); 60% in assay [5] (setting [9]). For the same compound, the Her2 level in assay [2] was 98.5% (inactive). Moreover, in assay [5] (H69AR cells + 2 uM doxorubicin), the differential viability (reversal) is -7.41% (inactive). Besides, the inhibition in assay [6] was 4.74% (inactive); in assay [7], -2% (inactive).

Take `COc1cc(-c2noc(-c3ccccc3C(=O)NCc3ccco3)n2)cc(OC)c1OC`: the viability in assay [1] was 79%; in assay [3] it was 79% (inactive); in assay [4], 55.6% (inactive); in assay [5] (setting [8]), 65.2%; in assay [5] (setting [9]) it was 59%. Besides, the Her2 level in assay [2] is 72.5% (inactive). Besides, the differential viability (reversal) in assay [5] (H69AR cells + 2 uM doxorubicin) was -6.29% (inactive). The inhibition in assay [6] was -5.14% (inactive); in assay [7], 1.11% (inactive).

Take `CCOC(=O)c1sc(Nc2nc3c(OC)cccc3s2)nc1C`: the viability in assay [1] was 81.5%; in assay [3], 81.5% (inactive); in assay [4] it was 63.3% (inactive); in assay [5] (setting [8]), 66.6%; in assay [5] (setting [9]) it was 59.2%. For the same compound, the Her2 level in assay [2] is 72% (inactive). Besides, the differential viability (reversal) in assay [5] (H69AR cells + 2 uM doxorubicin) was -7.45% (inactive). For the same compound, the values for the inhibition in assay [6] and in assay [7] were 0.13% (inactive) and -4.76% (inactive), respectively.

On to `CCOC(=O)Cc1nnc2c(Nc3ccccc3F)nc3nonc3n12`, for which the viability in assay [1] is 108%; in assay [3] it was 108% (inactive); in assay [4], 36.9% (inactive); in assay [5] (setting [8]), 31.5%; in assay [5] (setting [9]), 12.6%. In assay [2], the Her2 level was 95.5% (inactive). Besides, in assay [5] (H69AR cells + 2 uM doxorubicin), the differential viability (reversal) was -18.9% (inactive). In addition, the inhibition in assay [6] is -3.9% (inactive); in assay [7], -2.54% (inactive).

In the case of `CCOc1ccc2nc(NC(=O)C3CCCN(S(=O)(=O)c4c(C)noc4C)C3)sc2c1` (centres undefined), the viability was 124% in assay [1]; 124% (inactive) in assay [3]; 49.7% (inactive) in assay [4]; 71.2% in assay [5] (setting [8]); 47.9% in assay [5] (setting [9]). Further, the Her2 level in assay [2] was 74% (inactive). In assay [5] (H69AR cells + 2 uM doxorubicin), the differential viability (reversal) is -23.4% (inactive). In addition, the inhibition is 6.28% (inactive) in assay [6] and 7.5% (inactive) in assay [7].

Take `CC(C)(C)c1cc(NC(=O)c2cc(F)c(F)c(F)c2F)no1`: the viability is 102% in assay [1]; 102% (inactive) in assay [3]; 63.6% (inactive) in assay [4]; 70.8% in assay [5] (setting [8]); 50.2% in assay [5] (setting [9]). Besides, the Her2 level in assay [2] was 92% (inactive). Besides, in assay [5] (H69AR cells + 2 uM doxorubicin), the differential viability (reversal) was -20.6% (inactive). Besides, the values for the inhibition in assay [6] and in assay [7] were 2.08% (inactive) and -3.83% (inactive), respectively.

Regarding `COc1ccc(N2CCN(Cc3cc(=O)oc4cc(C)c(Cl)c(C)c34)CC2)cc1`, the viability in assay [1] was 93.5%; in assay [3] it was 93.5% (inactive); in assay [4] it was 84.1% (inactive); in assay [5] (setting [8]), 75.8%; in assay [5] (setting [9]), 74.8%. For the same compound, in assay [2], the Her2 level was 83.5% (inactive). For the same compound, the differential viability (reversal) in assay [5] (H69AR cells + 2 uM doxorubicin) is -1.03% (inactive). The inhibition in assay [6] was -7.33% (inactive); in assay [7], 1.9% (inactive).

As for `C=CCn1c(N)c(C(=O)OC(C)(C)C)c2nc3ccccc3nc21`, the viability in assay [1] was 102%; in assay [3], 102% (inactive); in assay [4], 70.5% (inactive); in assay [5] (setting [8]), 66.7%; in assay [5] (setting [9]) it was 50.8%. In addition, the Her2 level in assay [2] is 90.5% (inactive). For the same compound, the differential viability (reversal) in assay [5] (H69AR cells + 2 uM doxorubicin) is -15.9% (inactive). For the same compound, the results for the inhibition in assay [6] and in assay [7] were 0.66% (inactive) and 1.94% (inactive), respectively.

Regarding `CCc1cc2c(=O)c(-c3ccc4c(c3)OCCO4)coc2cc1OC(=O)c1ccco1`, the viability in assay [1] was 72.5%; in assay [3] it was 72.5% (inactive); in assay [4], 64.3% (inactive); in assay [5] (setting [8]), 63.9%; in assay [5] (setting [9]) it was 50.5%. Further, the Her2 level in assay [2] is 68% (inactive). The differential viability (reversal) in assay [5] (H69AR cells + 2 uM doxorubicin) is -13.3% (inactive). The inhibition in assay [6] is -3.29% (inactive); in assay [7], 2.79% (inactive).

`N#CC1=C(SCC(=O)NC23CC4CC(CC(C4)C2)C3)NC(=O)C(C#N)C12CCCCC2` (centres undefined): the viability in assay [1] is 74%; in assay [3], 74% (inactive); in assay [4], 54.1% (inactive); in assay [5] (setting [8]), 41%; in assay [5] (setting [9]) it was 35.8%. In assay [2], the Her2 level was 76% (inactive). Besides, in assay [5] (H69AR cells + 2 uM doxorubicin), the differential viability (reversal) is -5.21% (inactive). In addition, the inhibition was -5.48% (inactive) in assay [6] and -5.4% (inactive) in assay [7].

Consider `N#CC(C(=O)C1CCCCC1)c1nc2ccccc2[nH]1` (centres undefined), for which the viability in assay [1] is 91.5%; in assay [3], 91.5% (inactive); in assay [4], 82% (inactive); in assay [5] (setting [8]) it was 76.1%; in assay [5] (setting [9]), 56.1%. Also, the Her2 level in assay [2] is 89.5% (inactive). Besides, in assay [5] (H69AR cells + 2 uM doxorubicin), the differential viability (reversal) was -19.9% (inactive). Also, the inhibition is 0.66% (inactive) in assay [6] and 20.6% (inactive) in assay [7].
